The source made the active and inactive calls. The calls are words filed in the database; no cut-off is given here.
What was measured:
HL-60 [1] = assay: Induction of apoptosis in human HL-60 cells upto 30 uM after 48 hrs by flow cytometry; format: functional, cell-based
Method in brief: (§1)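 HL-60 cells exposed to 30 µM for 48 h. Hypodiploid (apoptotic) fraction quantified by flow cytometry; average ± SE of triplicate determinations from a representative experiment.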

HL-60 [2] = assay: Cell cycle arrest in human HL-60 cells assessed as accumulation at G2-M phase at 30 uM after 48 hrs by flow cytometry; format: functional
Method in brief: (§2)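 Cells grown in RPMI 1640 with 10% heat-inactivated FBS at 37 °C, 5% CO2, exposed to 30 µM for 48 h. Washed in ice-cold PBS, fixed in 75% ethanol at -20 °C for 1 h, then stained with 50 µg/mL propidium iodide plus 100 µg/mL RNase A for 1 h at 37 °C in the dark. Phase distribution read by flow cytometry; mean ± SEM of two experiments.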

HL-60 [3] = assay: Cell cycle arrest in human HL-60 cells assessed as accumulation at S phase at 30 uM after 48 hrs by flow cytometry; format: functional; method in brief: as §2
HL-60 [4] = assay: Cell cycle arrest in human HL-60 cells assessed as accumulation at G0/G1 phase at 30 uM after 48 hrs by flow cytometry; format: functional; method in brief: as §2
HL-60 [5] = assay: Cell cycle arrest in human HL-60 cells assessed as accumulation at sub G0/G1 phase at 30 uM after 48 hrs by flow cytometry; format: functional; method in brief: as §2
A549 = assay: Cytotoxicity against human A549 cells after 72 hrs by MTT assay; format: functional, cell-based; settings: A549, 72 h
Method in brief: (§3)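 Exponentially growing cells, 1 × 10^4 per well in RPMI 1640 with 10% FBS, treated with 0.3-100 µM for 72 h. DMSO at most 0.1% (v/v). Viability read by MTT reduction as absorbance at 570 nm and expressed as survival relative to control wells. IC50 obtained by curve fitting; means ± SE of three independent experiments, each in triplicate.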

U-937 = assay: Cytotoxicity against human U937 cells after 72 hrs by MTT assay; format: functional, cell-based; settings: U-937, 72 h; method in brief: as §3
HL-60 [6] = assay: Cytotoxicity against human HL-60 cells after 72 hrs by MTT assay; format: functional, cell-based; settings: HL-60, 72 h; method in brief: as §3
SK-MEL-1 [7] = assay: Cytotoxicity against human SK-MEL-1 cells after 72 hrs by MTT assay; format: functional, cell-based; settings: SK-MEL-1, 72 h; method in brief: as §3
HL-60 [8] = assay: Effect on cell death in human HL-60 cells assessed as induction of procaspase 3 cleavage at 30 uM; format: functional, cell-based
Method in brief: (§4)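 HL-60 cells (1 × 10^6) treated in RPMI 1640, lysed in Tris-HCl pH 6.8 with 2% SDS and boiled. Lysates run on 12% SDS-PAGE, transferred to PVDF and probed with anti-caspase-3, -6 or -7 antibodies, then HRP secondary. Bands detected by chemiluminescence; loading checked by Ponceau S staining. One representative blot of three.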

HL-60 [9] = assay: Induction of apoptosis in human HL-60 cells at 30 uM after 48 hrs by flow cytometry; format: functional; method in brief: as §1
HL-60 [10] = assay: Induction of apoptosis in human HL-60 cells assessed as internucleosomal DNA fragmentation at 30 uM after 24 hrs by ethidium bromide assay; format: functional, cell-based
Method in brief: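 HL-60 cells exposed to 30 µM for 24 h. Total cellular DNA isolated, electrophoresed on 2% agarose, stained with ethidium bromide and inspected under UV for internucleosomal laddering.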

SK-MEL-1 [11] = assay: Induction of apoptosis in human SK-MEL-1 cells assessed as apoptotic bodies at 30 uM after 24 hrs by fluorescence microscopy; format: functional, cell-based
Method in brief: (§5)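 HL-60 or SK-MEL-1 cells exposed to 30 µM, then DNA-stained with Hoechst 33258 (bisbenzimide). Chromatin condensation, fragmentation and apoptotic bodies assessed by fluorescence microscopy.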

SK-MEL-1 [12] = assay: Induction of apoptosis in human SK-MEL-1 cells assessed as fragmentated and condensed chromatin at 30 uM after 24 hrs by fluorescence microscopy; format: functional, cell-based; method in brief: as §5
HL-60 [13] = assay: Induction of apoptosis in human HL-60 cells assessed as apoptotic bodies at 30 uM after 24 hrs by fluorescence microscopy; format: functional, cell-based; method in brief: as §5
HL-60 [14] = assay: Induction of apoptosis in human HL-60 cells assessed as fragmentated and condensed chromatin at 30 uM after 24 hrs by fluorescence microscopy; format: functional, cell-based; method in brief: as §5
HL-60 [15] = assay: Effect on cell death in human HL-60 cells assessed as induction of procaspase 6 cleavage at 30 uM; format: functional, cell-based; method in brief: as §4
HL-60 [16] = assay: Effect on cell death in human HL-60 cells assessed as induction of procaspase 7 cleavage at 30 uM; format: functional, cell-based; method in brief: as §4

For `C=C1C(=O)O[C@H]2[C@H]1[C@@H](O)C[C@@]1(C)[C@H](O)CCC(=C)[C@@H]21`, the Activity (HL-60 [1]) was “inactive”.
Work on `COc1cc([C@@H]2c3cc4c(cc3[C@@H](O[C@@H]3O[C@@H]5CO[C@@H](C)O[C@H]5[C@H](O)[C@H]3O)[C@H]3COC(=O)[C@H]23)OCO4)cc(OC)c1O` [ETOPOSIDE] yielded an Activity (HL-60 [2]) of 2.6%, an Activity (HL-60 [3]) of 17.1% and an Activity (HL-60 [4]) of 29.4%. The Activity (HL-60 [5]) was 47.7%, the IC50 (A549) was 5.9 µM and the IC50 (U-937) was 0.92 µM. For the same molecule, the IC50 (HL-60 [6]) was 0.25 µM and the IC50 (SK-MEL-1 [7]) was greater than 30 µM.
With `C=C1C(=O)O[C@H]2/C=C(/C)[C@@H](OC(C)=O)CC/C(C)=C/[C@@H](OC(=O)/C(C)=C/C)[C@H]12` the Activity (HL-60 [1]) was “inactive”.
For `C=C1C(=O)O[C@H]2/C=C(/C)[C@@H](O)CC/C(C)=C/[C@@H](OC(=O)/C(C)=C/C)[C@H]12`, the Activity (HL-60 [1]) was “inactive”.
`C=C1C(=O)O[C@H]2C[C@@]3(C)[C@H](OC(C)=O)CC[C@@](C)(O)[C@H]3[C@@H](OC(C)=O)[C@H]12` was tested, and the Activity (HL-60 [8]) was “Active”, the Activity (HL-60 [9]) was 12% and the Activity (HL-60 [10]) was “Active”. The Activity (SK-MEL-1 [11]) was “Active”, the Activity (SK-MEL-1 [12]) was “Active” and the Activity (HL-60 [13]) was “Active”. For the same molecule, the Activity (HL-60 [14]) was “Active”, the Activity (HL-60 [2]) was 21.8% and the Activity (HL-60 [3]) was 21.5%. It also gave an Activity (HL-60 [4]) of 39.3%, an Activity (HL-60 [5]) of 11.8% and an IC50 (A549) greater than 100 µM. For the same molecule, the IC50 (U-937) was 10.4 µM, the IC50 (HL-60 [6]) was 13.3 µM and the Activity (HL-60 [15]) was “Active”. The Activity (HL-60 [16]) was “Active” and the IC50 (SK-MEL-1 [7]) was 27.9 µM.
With `C=C1C(=O)O[C@H]2C[C@@]3(C)[C@H](O)CCC(=C)[C@H]3[C@@H](OC(=O)/C(C)=C/C)[C@H]12` the Activity (HL-60 [1]) was “inactive”.
`C=C1CC[C@@H](OC(C)=O)[C@]2(C)C[C@H](OC(C)=O)[C@H]3C(=C)C(=O)O[C@@H]3C12` (stereo not given in full) was tested, and the Activity (HL-60 [8]) was “Active”, the Activity (HL-60 [9]) was 30% and the Activity (HL-60 [10]) was “Active”. The Activity (SK-MEL-1 [11]) was “Active”, the Activity (SK-MEL-1 [12]) was “Active” and the Activity (HL-60 [13]) was “Active”. For the same molecule, the Activity (HL-60 [14]) was “Active”, the Activity (HL-60 [2]) was 18.5% and the Activity (HL-60 [3]) was 22%. For the same molecule, the Activity (HL-60 [4]) was 26.8%, the Activity (HL-60 [5]) was 30% and the IC50 (A549) was 72.4 µM. The IC50 (U-937) was 9.2 µM, the IC50 (HL-60 [6]) was 9.4 µM and the Activity (HL-60 [15]) was “Active”. The Activity (HL-60 [16]) was “Active” and the IC50 (SK-MEL-1 [7]) was 14.3 µM.
With `C=C1C(=O)O[C@H]2C[C@@]3(C)[C@H](OC(C)=O)CC[C@@](C)(O)[C@H]3[C@@H](O)[C@H]12` the Activity (HL-60 [1]) was “inactive”, the IC50 (A549) was greater than 100 µM and the IC50 (U-937) was greater than 100 µM. It also gave an IC50 (HL-60 [6]) greater than 100 µM and an IC50 (SK-MEL-1 [7]) greater than 100 µM.
`C=C1C(=O)O[C@H]2C[C@@]3(C)[C@H](O)CC[C@@](C)(O)[C@H]3[C@@H](O)[C@H]12` was tested, and the Activity (HL-60 [1]) was “inactive”.
`C=C1C(=O)O[C@H]2C[C@@]3(C)[C@H](OC(C)=O)CCC(=C)[C@H]3[C@@H](OC(=O)/C(C)=C/C)[C@H]12` was tested, and the Activity (HL-60 [1]) was “inactive”.
In the case of `C=CC(C)(O)C/C=C/C(C)(O)CCC(OC(C)=O)C(=C)C` (stereo not given), the Activity (HL-60 [1]) is reported as “inactive”.
`C=C1C[C@@H]2OC(=O)C(=C)[C@H]2[C@H](OC(=O)/C(C)=C\C)/C=C(\C)CCC1=O` was tested, and the Activity (HL-60 [1]) was “inactive”.
